Laboratory results reported in ChEMBL document CHEMBL1926564, “Design, synthesis and biological activity of original pyrazolo-pyrido-diazepine, -pyrazine and -oxazine dione derivatives as novel dual Nox4/Nox1 inhibitors” (Bioorg Med Chem, 2011).

Key:
[1] = Cmax in Sprague-Dawley rat at 5 mg/kg, iv; assay type: ADME, organism-based; design: dose 5 mg/kg, route intravenous; conditions: in vivo
Procedure, shortened: (§1)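 Rats in two groups of three: 5 mg/kg iv in EDPW (10% EtOH, 10% DMA, 30% PG, 50% water) or 10 mg/kg oral in aqueous 0.5% CMC/0.25% Tween 20. Carotid arterial cannula blood sampled up to 24 h. Plasma levels by LC/MS/MS (LLOQ 1.00 ng/mL); noncompartmental analysis.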

[2] = Clearance in Sprague-Dawley rat at 10 mg/kg, po; assay type: ADME, organism-based; design: dose 10 mg/kg, route oral; conditions: in vivo; procedure, shortened: as §1
[3] = Lipophilicity, log D of the compound at pH 7.4; assay type: physicochemical; conditions: buffer
NADPH oxidase 2 = target: T1, NADPH oxidase 2 (Homo sapiens, UniProt P04839); test: Antagonist activity at human NOX2 in human polymorphonuclear cell membrane assessed as inhibition of ROS production after 20 mins by cell-free amplex red assay; assay type: functional
T1 sequence (P04839 whole entry): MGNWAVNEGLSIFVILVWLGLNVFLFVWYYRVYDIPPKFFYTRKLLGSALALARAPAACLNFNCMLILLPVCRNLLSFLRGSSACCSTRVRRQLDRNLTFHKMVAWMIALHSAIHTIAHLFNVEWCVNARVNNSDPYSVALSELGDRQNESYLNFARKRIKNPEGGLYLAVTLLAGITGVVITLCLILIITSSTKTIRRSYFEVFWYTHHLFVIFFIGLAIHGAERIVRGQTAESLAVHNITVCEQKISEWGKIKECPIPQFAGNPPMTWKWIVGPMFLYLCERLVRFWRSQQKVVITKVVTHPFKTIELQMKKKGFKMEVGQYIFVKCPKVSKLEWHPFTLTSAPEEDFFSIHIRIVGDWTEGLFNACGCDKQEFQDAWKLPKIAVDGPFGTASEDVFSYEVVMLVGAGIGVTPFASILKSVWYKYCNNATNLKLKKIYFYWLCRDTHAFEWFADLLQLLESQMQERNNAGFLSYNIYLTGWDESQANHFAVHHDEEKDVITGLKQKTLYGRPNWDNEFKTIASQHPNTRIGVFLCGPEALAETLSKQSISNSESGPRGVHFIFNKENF
Procedure, shortened: (§2)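 Membranes from tetracycline-induced (24 h) Nox-expressing cells or human PMN (Nox2), sucrose-gradient purified; or xanthine oxidase. Incubated in PBS with Amplex Red, HRP and cofactors; NADPH (Nox) or xanthine starts ROS. Compound 1 nM–100 µM, 20 min at 37 °C, plate-reader. Background without membranes or agonist. Ki by Cheng-Prusoff; mean of ≥3 experiments in triplicate.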

[4] = Volume of distribution at steady state in Sprague-Dawley rat at 5 mg/kg, iv; assay type: ADME, organism-based; design: dose 5 mg/kg, route intravenous; conditions: in vivo, read-out: Vdss; procedure, shortened: as §1
[5] = AUC (infinity) in Sprague-Dawley rat at 10 mg/kg, po; assay type: ADME, organism-based; design: dose 10 mg/kg, route oral, time infinity; conditions: plasma; procedure, shortened: as §1
[6] = Efflux ratio of apparent permeability across human Caco2 cells at 10 uM after 2 hrs; assay type: ADME, cell-based; conditions: Caco-2
Procedure, shortened: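 Caco-2 monolayers grown 20 days, TEER >800 ohm·cm². Compound 10 µM final in HBSS pH 6.5 (1% DMSO), dosed apical (A→B) or basolateral (B→A), 2 h at 37 °C; both compartments sampled, LC–MS/MS cassette analysis with 5-point calibration.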

[7] = AUC (infinity) in Sprague-Dawley rat at 5 mg/kg, iv; assay type: ADME, organism-based; design: time infinity, dose 5 mg/kg, route intravenous; conditions: plasma; procedure, shortened: as §1
[8] = Oral bioavailability in Sprague-Dawley rat at 10 mg/kg; assay type: ADME, organism-based; conditions: in vivo; procedure, shortened: as §1
Salmonella typhimurium [9] = test: Genotoxicity in Salmonella Typhimurium at 100 uM by AMES test; assay type: toxicity, organism-based; conditions: salmonella enterica subsp. enterica serovar typhimurium
[10] = Mutagenicity in micronucleus at 500 uM by in vitro assay; assay type: ADME
Cytochrome P450 2D6 = Cytochrome P450 2D6 (Homo sapiens, UniProt P10635); test: Inhibition of human recombinant CYP2D6 by mass spectrophotometry; assay type: ADME
Procedure, shortened: (§3)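 Compound 0.1–25 µM (0.3% DMSO) incubated with microsomes, NADPH and isoform-specific probe substrate. CYP2C19, 2C9, 2D6, 3A4 metabolites measured by mass spectrometry; CYP1A2 by fluorescent metabolite. IC50 from reduced metabolite formation versus vehicle.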

Homo sapiens = species: Homo sapiens; test: Selectivity ratio of Ki for human NOX2 to Ki for human NOX4
Procedure, shortened: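 Ratio of Ki values from the Amplex Red membrane ROS assay (PMN membranes for Nox2, Nox4-overexpressing membranes), NADPH-triggered, 1 nM–100 µM, 20 min at 37 °C; Ki via Cheng-Prusoff.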

Mus musculus = test: Antifibrotic activity in C57BL/6 mouse pulmonary fibrosis curative model assessed as reduction in bleomycin-induced collagen deposition at 10 mg/kg, po qd administered 10 days post challenge […] measured on day 25 by SIRCOL assay; assay type: functional
Procedure, shortened: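 Male C57BL/6 mice (9–10 weeks) under ketamine/xylazine given 0.0125 U bleomycin intratracheally in 40 µL saline. Daily oral dosing at 10 mL/kg in 3% DMSO then aqueous 0.5% CMC/0.25% Tween 20. Whole-lung collagen by Sircol dye binding (0.5 M acetic acid extraction overnight, 540 nm, rat-tail collagen standard), µg per lung.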

[11] = target: Xanthine dehydrogenase/oxidase (Homo sapiens, UniProt P47989); test: Inhibition of xanthine oxidase assessed as inhibition of ROS production after 20 mins by cell-free amplex red assay; procedure, shortened: as §2
Salmonella typhimurium [12] = test: Mutagenicity in Salmonella Typhimurium at 100 uM by AMES test; assay type: toxicity, organism-based; conditions: salmonella enterica subsp. enterica serovar typhimurium
hERG = hERG (Homo sapiens, UniProt Q12809); test: Inhibition of hERG at 1 uM by patch clamp assay; assay type: toxicity
Cytochrome P450 2C19 = Cytochrome P450 2C19 (Homo sapiens, UniProt P33261); test: Inhibition of human recombinant CYP2C19 by mass spectrophotometry; assay type: ADME; procedure, shortened: as §3
Cytochrome P450 3A4 = Cytochrome P450 3A4 (Homo sapiens, UniProt P08684); test: Inhibition of human recombinant CYP3A4 by mass spectrophotometry; assay type: ADME; procedure, shortened: as §3
Cytochrome P450 2C9 = Cytochrome P450 2C9 (Homo sapiens, UniProt P11712); test: Inhibition of human recombinant CYP2C9 by mass spectrophotometry; assay type: ADME; procedure, shortened: as §3
Cytochrome P450 1A2 = target: T2, Cytochrome P450 1A2 (Homo sapiens, UniProt P05177); test: Inhibition of human recombinant CYP1A2 assessed as inhibition of fluorescent metabolite formation; assay type: ADME; procedure, shortened: as §3
T2 sequence (P05177 whole entry): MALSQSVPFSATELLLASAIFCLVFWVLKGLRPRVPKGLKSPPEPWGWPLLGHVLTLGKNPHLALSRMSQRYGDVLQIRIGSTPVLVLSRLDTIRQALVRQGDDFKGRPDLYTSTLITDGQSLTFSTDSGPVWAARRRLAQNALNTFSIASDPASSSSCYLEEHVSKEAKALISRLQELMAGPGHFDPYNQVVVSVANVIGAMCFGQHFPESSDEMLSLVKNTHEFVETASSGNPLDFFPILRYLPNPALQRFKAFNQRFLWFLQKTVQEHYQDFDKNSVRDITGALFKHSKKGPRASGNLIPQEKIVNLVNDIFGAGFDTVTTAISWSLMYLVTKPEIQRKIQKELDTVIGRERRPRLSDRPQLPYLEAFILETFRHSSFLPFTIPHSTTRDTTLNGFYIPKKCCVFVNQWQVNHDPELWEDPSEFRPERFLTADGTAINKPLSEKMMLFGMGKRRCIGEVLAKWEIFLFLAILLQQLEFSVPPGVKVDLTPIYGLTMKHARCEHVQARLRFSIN

Sequence of Xanthine dehydrogenase/oxidase (P47989 whole entry): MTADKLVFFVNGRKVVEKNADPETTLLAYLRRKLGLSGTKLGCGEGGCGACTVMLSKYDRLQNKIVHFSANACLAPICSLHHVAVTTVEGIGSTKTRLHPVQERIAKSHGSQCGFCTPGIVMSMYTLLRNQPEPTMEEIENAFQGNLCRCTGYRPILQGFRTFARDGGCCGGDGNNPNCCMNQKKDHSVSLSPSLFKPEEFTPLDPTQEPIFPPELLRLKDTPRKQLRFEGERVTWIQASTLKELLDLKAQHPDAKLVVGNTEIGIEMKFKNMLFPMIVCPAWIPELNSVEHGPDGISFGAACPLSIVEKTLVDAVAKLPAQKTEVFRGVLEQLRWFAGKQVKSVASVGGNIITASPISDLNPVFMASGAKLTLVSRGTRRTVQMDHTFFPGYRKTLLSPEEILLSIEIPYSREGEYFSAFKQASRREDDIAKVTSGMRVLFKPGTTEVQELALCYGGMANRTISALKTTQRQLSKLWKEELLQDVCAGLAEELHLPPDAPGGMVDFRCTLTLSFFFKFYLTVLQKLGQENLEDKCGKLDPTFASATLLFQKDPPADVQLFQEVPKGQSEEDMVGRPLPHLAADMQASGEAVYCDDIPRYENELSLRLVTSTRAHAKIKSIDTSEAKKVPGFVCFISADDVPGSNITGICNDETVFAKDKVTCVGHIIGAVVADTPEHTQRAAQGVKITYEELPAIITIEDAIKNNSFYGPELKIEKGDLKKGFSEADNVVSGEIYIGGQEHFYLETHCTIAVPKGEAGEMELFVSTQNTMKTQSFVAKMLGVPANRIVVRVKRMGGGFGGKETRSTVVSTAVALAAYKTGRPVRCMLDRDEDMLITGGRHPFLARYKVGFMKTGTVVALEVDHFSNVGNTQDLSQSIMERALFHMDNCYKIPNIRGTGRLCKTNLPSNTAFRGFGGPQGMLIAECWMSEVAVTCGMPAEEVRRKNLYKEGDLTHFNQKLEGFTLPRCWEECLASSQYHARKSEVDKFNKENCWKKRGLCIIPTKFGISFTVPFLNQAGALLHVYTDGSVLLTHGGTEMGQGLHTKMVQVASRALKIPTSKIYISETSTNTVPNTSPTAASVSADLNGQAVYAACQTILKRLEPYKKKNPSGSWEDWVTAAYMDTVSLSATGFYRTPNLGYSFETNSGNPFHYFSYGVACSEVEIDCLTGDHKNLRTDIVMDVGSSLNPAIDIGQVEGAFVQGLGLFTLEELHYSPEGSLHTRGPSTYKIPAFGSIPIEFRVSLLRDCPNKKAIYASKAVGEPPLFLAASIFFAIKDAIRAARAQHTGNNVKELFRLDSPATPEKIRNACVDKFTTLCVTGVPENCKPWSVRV
Sequence of hERG (Q12809 whole entry): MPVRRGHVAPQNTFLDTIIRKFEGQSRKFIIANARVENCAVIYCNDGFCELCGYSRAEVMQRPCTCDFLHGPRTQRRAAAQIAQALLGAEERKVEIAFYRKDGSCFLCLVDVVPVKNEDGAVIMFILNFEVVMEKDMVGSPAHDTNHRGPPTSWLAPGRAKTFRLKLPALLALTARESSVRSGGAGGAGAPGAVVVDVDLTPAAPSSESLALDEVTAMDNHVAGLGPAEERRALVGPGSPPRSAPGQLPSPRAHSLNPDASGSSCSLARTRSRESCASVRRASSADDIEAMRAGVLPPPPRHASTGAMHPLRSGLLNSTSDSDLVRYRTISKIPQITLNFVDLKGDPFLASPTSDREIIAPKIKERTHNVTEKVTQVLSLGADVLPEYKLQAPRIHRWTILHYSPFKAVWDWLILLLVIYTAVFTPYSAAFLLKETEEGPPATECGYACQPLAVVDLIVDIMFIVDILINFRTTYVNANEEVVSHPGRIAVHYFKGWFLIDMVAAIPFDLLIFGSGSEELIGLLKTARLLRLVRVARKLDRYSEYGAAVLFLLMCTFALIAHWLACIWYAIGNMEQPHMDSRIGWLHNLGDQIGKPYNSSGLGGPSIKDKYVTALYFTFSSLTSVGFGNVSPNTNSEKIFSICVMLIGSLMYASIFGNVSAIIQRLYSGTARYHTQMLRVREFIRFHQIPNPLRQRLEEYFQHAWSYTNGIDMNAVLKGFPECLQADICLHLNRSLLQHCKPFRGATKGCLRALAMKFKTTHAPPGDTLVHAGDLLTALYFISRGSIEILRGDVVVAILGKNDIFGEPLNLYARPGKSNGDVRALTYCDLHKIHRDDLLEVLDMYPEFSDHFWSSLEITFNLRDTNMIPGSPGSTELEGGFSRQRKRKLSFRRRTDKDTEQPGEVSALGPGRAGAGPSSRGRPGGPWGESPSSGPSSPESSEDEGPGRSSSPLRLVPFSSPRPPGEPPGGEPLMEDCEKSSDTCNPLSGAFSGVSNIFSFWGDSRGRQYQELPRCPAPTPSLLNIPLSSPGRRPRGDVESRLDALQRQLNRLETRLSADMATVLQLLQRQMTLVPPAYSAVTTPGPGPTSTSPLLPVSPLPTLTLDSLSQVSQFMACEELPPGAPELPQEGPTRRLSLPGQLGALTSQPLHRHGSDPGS
Sequence of Cytochrome P450 3A4 (P08684 whole entry): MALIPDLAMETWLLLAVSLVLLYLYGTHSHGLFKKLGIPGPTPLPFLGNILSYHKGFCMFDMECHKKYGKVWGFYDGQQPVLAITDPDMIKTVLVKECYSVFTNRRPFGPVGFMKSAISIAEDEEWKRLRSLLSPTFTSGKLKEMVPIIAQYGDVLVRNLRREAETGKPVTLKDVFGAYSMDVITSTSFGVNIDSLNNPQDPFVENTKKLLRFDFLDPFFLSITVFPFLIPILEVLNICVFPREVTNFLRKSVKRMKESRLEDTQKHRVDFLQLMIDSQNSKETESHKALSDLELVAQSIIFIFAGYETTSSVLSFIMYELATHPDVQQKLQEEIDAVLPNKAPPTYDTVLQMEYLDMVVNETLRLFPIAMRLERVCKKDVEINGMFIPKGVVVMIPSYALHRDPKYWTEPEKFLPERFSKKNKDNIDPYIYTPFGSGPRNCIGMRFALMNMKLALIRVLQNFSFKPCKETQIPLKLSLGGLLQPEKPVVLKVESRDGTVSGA
Sequence of Cytochrome P450 2D6 (P10635 whole entry, canonical isoform): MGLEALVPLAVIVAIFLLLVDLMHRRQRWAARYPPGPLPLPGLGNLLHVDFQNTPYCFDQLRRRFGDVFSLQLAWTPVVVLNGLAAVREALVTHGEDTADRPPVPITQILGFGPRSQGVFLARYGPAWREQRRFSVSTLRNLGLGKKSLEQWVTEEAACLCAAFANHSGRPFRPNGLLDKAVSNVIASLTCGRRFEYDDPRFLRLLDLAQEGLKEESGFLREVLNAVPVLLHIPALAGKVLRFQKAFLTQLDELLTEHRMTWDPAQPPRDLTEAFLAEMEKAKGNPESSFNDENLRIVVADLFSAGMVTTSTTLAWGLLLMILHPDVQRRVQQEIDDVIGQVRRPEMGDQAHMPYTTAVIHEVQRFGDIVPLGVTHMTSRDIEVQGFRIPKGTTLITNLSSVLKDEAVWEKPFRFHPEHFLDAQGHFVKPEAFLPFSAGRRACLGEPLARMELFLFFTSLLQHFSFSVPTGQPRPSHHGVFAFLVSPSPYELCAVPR
Sequence of Cytochrome P450 2C19 (P33261 whole entry): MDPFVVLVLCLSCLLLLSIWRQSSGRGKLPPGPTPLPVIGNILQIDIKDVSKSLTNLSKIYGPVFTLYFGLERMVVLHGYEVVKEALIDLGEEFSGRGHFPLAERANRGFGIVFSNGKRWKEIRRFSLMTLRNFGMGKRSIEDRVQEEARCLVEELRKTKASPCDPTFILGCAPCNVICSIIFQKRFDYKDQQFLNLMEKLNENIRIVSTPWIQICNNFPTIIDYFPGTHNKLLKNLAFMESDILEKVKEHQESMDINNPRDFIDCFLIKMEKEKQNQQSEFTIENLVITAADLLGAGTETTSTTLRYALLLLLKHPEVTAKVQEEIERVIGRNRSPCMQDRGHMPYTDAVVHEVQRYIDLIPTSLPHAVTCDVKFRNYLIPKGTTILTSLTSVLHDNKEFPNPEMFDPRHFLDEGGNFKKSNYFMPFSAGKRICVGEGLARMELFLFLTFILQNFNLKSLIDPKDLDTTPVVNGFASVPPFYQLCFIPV
Sequence of Cytochrome P450 2C9 (P11712 whole entry): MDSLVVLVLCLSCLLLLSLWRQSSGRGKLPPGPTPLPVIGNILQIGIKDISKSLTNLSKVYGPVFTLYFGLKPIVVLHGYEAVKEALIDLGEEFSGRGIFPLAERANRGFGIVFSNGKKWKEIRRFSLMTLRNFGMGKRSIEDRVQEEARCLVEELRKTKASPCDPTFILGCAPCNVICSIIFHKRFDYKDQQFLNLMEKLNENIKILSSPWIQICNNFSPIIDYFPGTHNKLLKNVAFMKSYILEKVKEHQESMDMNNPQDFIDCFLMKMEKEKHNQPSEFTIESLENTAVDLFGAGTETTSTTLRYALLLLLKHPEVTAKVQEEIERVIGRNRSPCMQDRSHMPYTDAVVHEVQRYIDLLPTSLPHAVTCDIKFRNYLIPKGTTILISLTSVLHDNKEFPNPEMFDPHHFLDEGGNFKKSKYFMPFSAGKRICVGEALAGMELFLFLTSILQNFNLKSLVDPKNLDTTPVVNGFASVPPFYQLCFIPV

Cl.O=c1c2c3n(c(=O)cc2[nH]n1-c1ccccc1Cl)CCCN(Cc1ccccn1)C3
Cmax [1]: 21800 ng/mL
CL/F [2]: 17 mL/min/kg
logD [3]: 1.1
Ki (NADPH oxidase 2): 1.14 µM
Vd [4]: 0.47 L/kg
AUC(0-inf) [5]: 9900 ng·h/mL
efflux ratio at 2 h, 10 µM [6]: 10.1
AUC(0-inf) [7]: 11800 ng·h/mL
bioavailability [8]: 42%

Cl.O=c1c2c3n(c(=O)cc2[nH]n1-c1ccccc1Cl)CCCN(Cc1ccccc1)C3
Activity (Salmonella typhimurium [9]): Non-toxic
Activity [10]: Non-toxic
Cmax [1]: 42300 ng/mL
CL/F [2]: 4.33 mL/min/kg
IC50 (Cytochrome P450 2D6): > 25 µM
logD [3]: 2.23
Ki (NADPH oxidase 2): 1.34 µM
Ratio Ki (Homo sapiens): 18.6
Vd [4]: 0.28 L/kg
AUC(0-inf) [5]: 41400 ng·h/mL
inhibition in vivo at 10 mg/kg (Mus musculus): 64%
Ki [11]: > 30 µM
Activity (Salmonella typhimurium [12]): Non-toxic
inhibition at 1 µM (hERG): 8.7%
IC50 (Cytochrome P450 2C19): > 25 µM
IC50 (Cytochrome P450 3A4): > 25 µM
IC50 (Cytochrome P450 2C9): > 25 µM
efflux ratio at 2 h, 10 µM [6]: 0.48
AUC(0-inf) [7]: 39300 ng·h/mL
bioavailability [8]: 53%
IC50 (Cytochrome P450 1A2): > 25 µM
